Screens (PubChem BioAssay)
Most compounds without a hit are left out; they make up all but 4.1% or so of the library.
hERG rescue – hERG rescue from dofetilide block, primary screen, cell-based, CHO-hERG, FluxOR thallium flux, dofetilide IC70. Voltage-gated inwardly rectifying potassium channel KCNH2 (Homo sapiens), Q12809. dofetilide IC70 present. activation (rescue from dofetilide block), less the hit threshold, % at 10 µM. 0.51% of 310,000 active. AID 1511, 2009;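 active = activation above the mean of controls blocked by dofetilide plus 5 SD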;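 note: thallium influx through hERG after potassium depolarization seen as dye fluorescence rise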
KCNK3 inh – human KCNK3 channel inhibitors, primary screen, CHO cells, FluxOR thallium flux, B-score | Potassium channel subfamily K member 3 (Homo sapiens), O14649 | FluxOR fluorescence; stronger effect = lower value | B-score at 10 µM | 0.84% of 340,000 active;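 active = B-score under library mean minus 4 SD, starting fluorescence ratio at most library mean plus 5 SD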;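 note: more negative B-score means stronger inhibition of thallium flux through KCNK3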
KCC2 mod – KCC2 cotransporter modulators, thallium flux, primary screen, cell-based, HEK293 KCC2, FluoZin-2 fluorescence, MLSMR | KCC2 cells, thallium flux FluoZin-2 fluorescence | B-score of Tl+ flux slope (higher = more flux/activation; lower = inhibition) at 10 µM | 2.2% of 190,000 active | Solute carrier family 12 member 5 (Homo sapiens), Q9H2X9;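 active = thallium flux slope and its plate-corrected score both differing from the plate sample mean at a set confidence after two filtering rounds, in either direction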;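 note: slope of fluorescence scaled to starting intensity during 10 to 20 s after thallium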
KCNK9 inh – KCNK9 potassium channel inhibitors, primary screen, HEK293 cells, thallium flux; Potassium channel subfamily K member 9 (Homo sapiens), Q9NPC2; FluxOR thallium flux fluorescence; stronger effect = lower value; B-score at 10 µM; 1.2% of 310,000 active; AID 488922, 2010;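 active = ratio B-score over 3 SD below the library mean, with starting fluorescence within 5 SD of its mean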;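 note: negative B-score means less thallium flux so channel inhibition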
KCNQ1 pot – potentiators or activators of KCNQ1 channel, primary screen, cell-based, thallium flux, high-throughput | Potassium voltage-gated channel subfamily KQT member 1 (Homo sapiens), P51787 | CHO-K1 KCNQ1, thallium flux FluxOR fluorescence; stronger effect = higher value | B-score at 10 µM | 0.35% of 310,000 active | AID 2648, 2010;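 active = fluorescence ratio B-score, a plate-corrected score, at least three library SD, with initial intensity B-score within 5 SD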
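assay system = CHO-K1 cells stably expressing KCNQ1 | medium = assay buffer, equal DMSO in all wells | timing = 37 °C overnight plating, 90-min dark dye load, 20-min compound pretreatment | measured by = kinetic FluxOR thallium fluorescence, 10-s 1-Hz baseline, 110-s post-stimulus read | measure = fluorescence change relative to baseline, converted to B score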
KCNQ1 inh – inhibitors of human KCNQ1 channel, primary screen, cell-based, thallium flux, high-throughput; 1.3% of 310,000 active; B-score at 10 µM; AID 2642, 2010; CHO-K1 KCNQ1, FluxOR thallium flux fluorescence; stronger effect = higher value; Potassium voltage-gated channel subfamily KQT member 1 (Homo sapiens), P51787;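 active = compounds whose thallium flux B-score, printed positive for inhibition, exceeds three library SD while starting fluorescence stays within three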;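 note: channel opened by potassium depolarization with thallium stimulus after 20 min compound exposure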
KCNK3 confirm – retest of human KCNK3 channel inhibitors, confirmation, CHO cells, FluxOR thallium flux, triplicate; shares compounds with KCNK3 inh; AID 651638, 2012; 99% of 2,400 active; FluxOR fluorescence; 0% buffer, 100% carvedilol maximal block; ratio percent of control, % at 10 µM;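 active = ratio percent of control, averaged over triplicates, above buffer control mean plus 5 SD, cut at about 64% in these data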;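 note: ratio is the fluorescence rise from min to max over baseline after thallium stimulus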
KCNK3 noninduced – thallium flux inhibition in non-induced cells, primary screen, counter-screen for KCNK3 inhibitor project, cell-based, non-induced KCNK3 line, FluxOR thallium, triplicate. non-induced KCNK3 parental cells; stronger effect = lower value. 40% of 2,400 active. shares compounds with KCNK3 inh. thallium flux ratio (lower = more inhibition) at 10 µM;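 active = thallium flux ratio, averaged over three wells, more than 5 SD below the buffer control mean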;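 note: host cells are CHO cells without KCNK3 induction; ratio is peak minus trough fluorescence over baseline then normalized to buffer controls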
An asterisk follows results filed as active; i = inactive; · = no result shown.

SMILES | hERG rescue | KCNK3 inh | KCC2 mod | KCNK9 inh | KCNQ1 pot | KCNQ1 inh | KCNK3 confirm | KCNK3 noninduced
COCCCn1c(SCC(=O)N2CCOCC2)nnc1-c1ccco1 | -6.3 | i | · | i | i | i | · | ·
Cc1nnc(SCC(=O)Nc2nsc(-c3ccc(C(C)(C)C)cc3)n2)s1 | -14.1 | -9.88* | -2.37 | i | i | i | 101.7* | i
CSc1cccc(NC(=S)N(Cc2ccc(C)cc2)Cc2cccnc2)c1 | -15.2 | i | 0.214 | i | i | i | · | ·
CC(C)(CNC(=O)c1ccc([N+](=O)[O-])c(Cl)c1)CNC(=O)c1ccc([N+](=O)[O-])c(Cl)c1 | -20.2 | -9.81* | -0.904 | -7.87* | i | i | 131.0* | 0.146*
CN(c1ccccc1)S(=O)(=O)c1ccc(NC(=O)c2nc(S(C)(=O)=O)ncc2Cl)cc1 | -20.2 | -8.96* | · | i | i | i | 106.3* | 0.154*
O=C(NCCCN1CCOCC1)c1ccc(CSc2ccc(Cl)cc2)cc1 | -12.6 | i | -0.425 | i | i | i | · | ·
COc1ccc(N(C)S(=O)(=O)c2cccc(C(=O)N3CCN(S(=O)(=O)c4ccc(C)cc4)CC3)c2)cc1 | -13.0 | i | · | -12.3* | i | i | 92.3* | i
CC(C)Sc1nc(N2CCCC2)c2c(c1C#N)CC(C)(C)OC2 | -9.4 | -10* | -0.527 | i | i | i | 118.3* | 0.135*
COc1ccc(OC)c(C2=NS(=O)(=O)N(C)C(C(=O)Nc3cccc(C(C)=O)c3)=C2)c1 | -10.0 | -8.78* | · | i | i | i | 122.3* | 0.153*
CC(CCc1ccccc1)NC(=O)CNc1cccc([N+](=O)[O-])c1 (stereo not drawn) | -11.8 | i | · | i | i | i | · | ·
O=C1CCC(C(=O)OC(C(=O)c2c[nH]c3ccccc23)c2ccccc2)=NN1 (stereo not drawn) | -1.6 | i | 0.893 | -8.74* | i | i | 111.3* | i
COc1cccc(NC(=O)COC(=O)c2c3c(nc4ccccc24)CCC(C)C3)c1 (stereo not drawn) | -22.4 | -10.3* | -1.38 | i | i | i | 96.0* | i
Cn1nc(C(F)(F)F)c(CNC(=O)C(C)(C)CCl)c1N1CCOCC1 | -9.6 | i | -0.572 | i | i | i | · | ·
CCc1ccc(NC(=O)Nc2ccsc2C(=O)OC)cc1 | -15.7 | -10.9* | · | i | i | i | 89.0* | i
C=CCN(C(=O)CCC(=O)Nc1cc(C)on1)C(C(=O)NC1CCCC1)c1ccc(OC)c(OC)c1 (stereo not drawn) | -6.1 | i | · | i | i | i | · | ·
COc1cccc(-c2cc(C(=O)Nc3cccnc3)c3ccccc3n2)c1 | -17.6 | i | · | i | i | i | · | ·
O=C(C1CCCCC1)N1CCN(c2ccnc3cc(Cl)ccc23)CC1 | -21.1 | -8.81* | -1.31 | i | i | i | 115.0* | i
CCC(C)NC(=O)Nc1ccc(F)c(Cl)c1 (stereo not drawn) | -9.8 | -9.96* | 0.639 | i | i | i | 91.7* | 0.158*
O=C(CCNS(=O)(=O)c1ccccc1F)N1CCN(C(c2ccccc2)c2ccccc2)CC1 | -14.2 | -8.95* | · | -7.36* | i | i | 101.3* | i
O=C(Nc1ccc(Cl)cc1)N(Cc1cccs1)Cc1cccs1 | -4.3 | -12.5* | 1.31 | i | i | i | 129.7* | i
CCCCN1CN(S(=O)(=O)c2ccc(OC)cc2)c2nc3ccccc3nc21 | -9.0 | -8.89* | · | i | i | i | 90.3* | i
COCCn1c(/C=C/c2ccccc2)nc2ccccc21 | -9.1 | -8.8* | -0.954 | i | i | i | 83.3* | i
C[C@H](CO)N1C[C@H](C)[C@@H](CN(C)CC2CCCCC2)Oc2c(NC(=O)C3CC3)cccc2C1=O | · | -12.2* | · | · | · | · | 103.7* | i
Cc1nn(-c2ccccc2)c(C)c1/C=N/NC(=O)c1cc(-c2ccc(Cl)s2)[nH]n1 | -27.2 | -11.5* | · | i | i | i | 131.0* | i
O=C(Nc1cccc(-c2cn3ccccc3n2)c1)c1ccccc1 | -12.6 | -11.7* | -1.78 | i | i | i | 112.0* | i
SMILES | hERG rescue | KCNK3 inh | KCC2 mod | KCNK9 inh | KCNQ1 pot | KCNQ1 inh | KCNK3 confirm | KCNK3 noninduced
O=C(CSc1nnc2nnc3ccccc3n12)N1CCOCC1 | -0.3 | i | · | i | i | i | · | ·
CCC(C(=O)NCCc1c[nH]c2ccc(C)cc12)c1ccccc1 (stereo not drawn) | -2.5 | -8.81* | · | -7.75* | i | i | 110.0* | i
O=C1OC(c2ccccc2)(c2ccccc2)c2ccccc21 | · | -12.5* | · | · | · | · | 107.0* | i
CN(CC1COc2ccccc2O1)C(=O)Cn1cc(C(F)(F)F)ccc1=O (stereo not drawn) | · | i | · | · | · | · | · | ·
O=C(Nc1ccc(F)cc1F)C1CCN(C(=O)c2ccc(Br)cc2)CC1 | -6.9 | i | 0.397 | i | i | i | · | ·
N#Cc1ccccc1S(=O)(=O)N1CCN(C(=O)Cc2coc3cc(O)ccc23)CC1 | · | -12.1* | · | · | · | · | 0.0 | i
O=C(CCNC(=O)c1ccccc1Cl)NCc1cccnc1 | -18.0 | i | · | i | i | i | · | ·
O=C(O)CCCC(=O)Nc1cccc([N+](=O)[O-])c1 | -18.2 | i | 1.13 | i | i | i | · | ·
CCOC(=O)c1c(N)sc2c1CCSC2 | -8.0 | -9.55* | -0.458 | i | i | i | 71.7* | i
Nc1nnnn1/N=C/C(Br)=C/c1ccccc1 | -10.7 | i | -0.875 | i | i | i | · | ·
